This is an account of results in the array DNA melting data of Ke et al. (doi:10.1101/2024.01.08.574731).

Data set [1] is described as follows: folding enthalpy; higher = less favourable; fluorescence melt of hairpins on a sequencing array, two-state fit. The settings on record: sodium 0.088 M. The gist of the method:
(§1)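 To match UV melts, fitted temperatures were raised by 9.35 °C. These fits were bootstrapped two-state models that gave melting temperature and folding enthalpy, combined by inverse variance over four replicates. The input was normalised Cy3 fluorescence of library hairpins with annealed Cy3 and quencher oligos on a sequenced MiSeq flow cell, imaged in 50 mM Na-HEPES pH 8.0, 25 mM NaCl in 2.5 °C steps up to 60 °C.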

Data set [2] can be described thus: melting temperature; fluorescence melt of hairpins on a sequencing array, two-state fit, raised by 9.35 °C to match UV melts. To be noted: sodium 0.088 M. The procedure, abridged: as §1

GATCTTGCTAAGATC ((((((...)))))): the folding enthalpy in data set [1] was -31.8 kcal/mol. In addition, in data set [2], the Tm worked out at 45.4 °C.

Turning to GATCTTGTAAAGATC ((((((...)))))), the folding enthalpy in data set [1] was -43.5 kcal/mol. Further, the Tm in data set [2] was 53.8 °C.

In the case of GATCTTGTCAAAGATC ((((((....)))))), in data set [1], the folding enthalpy was -41.9 kcal/mol. The Tm in data set [2] worked out at 54.8 °C.

GATCTTGTGGAAGATC ((((((....)))))): the folding enthalpy in data set [1] was -29.4 kcal/mol. The Tm in data set [2] came to 41.3 °C.

Consider GATCTTTAACAAGATC ((((((....)))))), for which the folding enthalpy in data set [1] is -32.6 kcal/mol. In data set [2], the Tm is 38.1 °C.

For the sequence GATCTTTCGGAAGATC ((((((....)))))), the folding enthalpy in data set [1] was -33.4 kcal/mol. Further, the Tm in data set [2] was determined as 43.9 °C.

GATCTTTCTCAAGATC ((((((....)))))): the folding enthalpy in data set [1] is -33.4 kcal/mol. Also, in data set [2], the Tm was determined as 42.6 °C.

GATCTTTGACAAGATC ((((((....)))))): the folding enthalpy in data set [1] was -25.1 kcal/mol. Further, the Tm in data set [2] was 39.4 °C.

In the case of GATCTTTGATAAGATC ((((((....)))))), the folding enthalpy in data set [1] was -25.5 kcal/mol. Further, the Tm in data set [2] stood at 42.6 °C.

Regarding GATCTTTGTGAAGATC ((((((....)))))), the folding enthalpy in data set [1] was -41.7 kcal/mol. Moreover, the Tm in data set [2] worked out at 47.7 °C.

On to GATCTTTGTTAAGATC ((((((....)))))), for which the folding enthalpy in data set [1] is -33.6 kcal/mol. In addition, the Tm in data set [2] was determined as 44 °C.

In the case of GATCTTTTGAAGATC ((((((...)))))), the folding enthalpy in data set [1] was -27.8 kcal/mol. Besides, in data set [2], the Tm turned out to be 43.6 °C.

Turning to GATCTTTTTCAAGATC ((((((....)))))), the folding enthalpy in data set [1] was -33.6 kcal/mol. In data set [2], the Tm is 42.3 °C.

Take GATGAAGAAATTCATC ((((((....)))))): the folding enthalpy in data set [1] was -24.9 kcal/mol. For the same sequence, the Tm in data set [2] stood at 43.3 °C.

Take GATGACACGAAAGTGATC (((..(((....)))))): the folding enthalpy in data set [1] was -11.4 kcal/mol. In addition, in data set [2], the Tm was 30.9 °C.

On to GATGACGAAAGTCATC ((((((....)))))), for which, in data set [1], the folding enthalpy is -36.3 kcal/mol. In addition, in data set [2], the Tm came out at 67.4 °C.

With GATGACGGAAACGTTATC (((.(((....))).))), in data set [1], the folding enthalpy is -29.6 kcal/mol. Further, the Tm in data set [2] is 46.2 °C.

Consider GATGAGCGAAAGCTGATC (((.(((....))).))), for which the folding enthalpy in data set [1] was -22.1 kcal/mol. Besides, in data set [2], the Tm came out at 45.9 °C.

Consider GATGATGCGAAAGCAATC (((..(((....)))))), for which the folding enthalpy in data set [1] was -13.7 kcal/mol. Moreover, the Tm in data set [2] was found to be 37.6 °C.

As for GATGCAGGAAACTACATC ((((.((....)).)))), the folding enthalpy in data set [1] was -30.7 kcal/mol. Further, the Tm in data set [2] was 36.4 °C.

As for GATGCAGGAAACTGTATC (((.(((....))).))), in data set [1], the folding enthalpy was -33.5 kcal/mol. Further, the Tm in data set [2] came to 44.9 °C.

In the case of GATGCAGGAAACTGTGTC ((..(((....)))..)), the folding enthalpy in data set [1] is -27.1 kcal/mol. Besides, the Tm in data set [2] turned out to be 35.5 °C.

In the case of GATGCCGAAAGGCAAATC ((((((....)))..))), the folding enthalpy in data set [1] is -10.4 kcal/mol. Besides, the Tm in data set [2] was found to be 35.4 °C.

For the sequence GATGCCGAAAGGCACATC ((((((....)))..))), the folding enthalpy in data set [1] was -8.64 kcal/mol. Further, the Tm in data set [2] amounted to 33.3 °C.

With GATGCCGAAAGGCGCATC ((((((....)))..))), in data set [1], the folding enthalpy is -9.01 kcal/mol. In data set [2], the Tm stood at 32.6 °C.

As to GATGCCGAAAGGCTAATC ((((((....)))..))), the folding enthalpy in data set [1] was -9.64 kcal/mol. Moreover, in data set [2], the Tm was 30.1 °C.

Regarding GATGCCGAAAGGCTCATC ((((((....)))..))), the folding enthalpy in data set [1] is -10.4 kcal/mol. Besides, the Tm in data set [2] came to 32.7 °C.

In the case of GATGCCGGAAACGGCACC (.(((((....))))).), the folding enthalpy in data set [1] is -9.72 kcal/mol. In addition, the Tm in data set [2] is 44.5 °C.

As for GATGCCGGAAACGGCGTC ((.((((....)))).)), the folding enthalpy in data set [1] was -21.2 kcal/mol. For the same sequence, the Tm in data set [2] worked out at 62.6 °C.

Consider GATGCGCGAAAGCGAATC (((.(((....))).))), for which the folding enthalpy in data set [1] is -22.3 kcal/mol. For the same sequence, the Tm in data set [2] amounted to 57.2 °C.

In the case of GATGCGCGAAAGCGGATC (((.(((....))).))), the folding enthalpy in data set [1] is -30.6 kcal/mol. For the same sequence, in data set [2], the Tm came out at 64.5 °C.

For the sequence GATGCTGGAAACAGTGTC ((..(((....)))..)), the folding enthalpy in data set [1] was -26.2 kcal/mol. The Tm in data set [2] turned out to be 37.8 °C.

Take GATGGACCGAAAGGTATC (((..(((....)))))): the folding enthalpy in data set [1] is -11.1 kcal/mol. In data set [2], the Tm is 26.8 °C.

As to GATGGAGGAAACTCCACC (.(((((....))))).), in data set [1], the folding enthalpy was -16.3 kcal/mol. The Tm in data set [2] came to 34.1 °C.

Consider GATGGAGGAAACTCCATC (((((((....))))))), for which, in data set [1], the folding enthalpy is -38.5 kcal/mol. For the same sequence, the Tm in data set [2] was 59 °C.

As for GATGGCCGAAAGGCTATC (((.(((....))).))), the folding enthalpy in data set [1] is -27.8 kcal/mol. Also, the Tm in data set [2] turned out to be 57.5 °C.

As to GATGGCGAAAGCCAAATC ((((((....)))..))), the folding enthalpy in data set [1] was -9.36 kcal/mol. In addition, the Tm in data set [2] amounted to 33.9 °C.

As to GATGGCGAAAGCCCATC ((((((....))).))), in data set [1], the folding enthalpy was -16.6 kcal/mol. In addition, the Tm in data set [2] worked out at 52.4 °C.
